Screening results: PubChem, several laboratories
Most compounds without a hit are left out; they make up all but 4.8% or so of the library.
WT yeast gro inh – growth inhibition of WT strain, primary screen, mitochondrial fusion inhibitor project, WT and mutant strains, chemical genetic; mitochondrial fusion phenotypic screen; inhibition, % at 10 µM; actives 2.1% (n = 190,000); AID 1362, 2008; in the data active means inhibition above about 58%; tested in S. cerevisiae
Efflux pump mplx – inhibitors of Candida efflux pumps in yeast, primary screen, S. cerevisiae, Nile Red, multiplex. S. cerevisiae Candida pump triplex. inhibition, % at 10 µM. actives 0.44% (n = 330,000). AID 485275, 2010;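 active means plate passing quality check with inhibition over a set limit, or well fluorescence over plate mean plus 4 SD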;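 further: Nile Red retained in pooled yeast measured as flow cytometry median fluorescence; 0% = buffer negative control and 100% = Enniatin B positive control; higher means more Nile Red kept so more efflux inhibition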
Mot1-301 SUMO – yeast Mot1-301 growth rescue at high temperature, primary screen, SUMOylation pathway inhibitor project, S. cerevisiae, ATP luminescence, 38.5C; S. cerevisiae Mot1-301 growth rescue; percent above DMSO median, 100 means doubled; growth rescue, % at 18.8 µM; AID 2716, 2010; actives 1% (n = 320,000);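 active means every valid replicate shows activation above 250% relative to neutral control wells; inactive means the rest, any valid replicate at or below 250%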;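 further: OY570 slx delta 5 strain wells were the positive control but not used for scaling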
T cruzi inh – inhibitors of intracellular T. cruzi growth, primary screen, luminescence, NIH3T3 host cells; actives 1.4% (n = 300,000); inhibition, % (concentration not given with the values); T. cruzi beta-gal in NIH3T3, 90 h;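 active means mean inhibition across valid replicates above about 55%, limit read from the data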;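 further: signal also drops with host cell toxicity which is not excluded here; 0% = plate median of DMSO wells and 100% = zero luminescence signal; higher percent means less beta-gal luminescence so fewer parasites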
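Material: NIH/3T3 host cells with β-galactosidase reporter T. cruzi; Input: 5,000 host fibroblasts per well; Medium: DMEM, 2% fetal bovine serum; Compound: 50 nL DMSO compound solution per well; Schedule: 3 h host attachment, then at least 90 h co-culture; Detection: luminescent β-galactosidase signal after 60 min lysis.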
Beta apoptosis – inhibitors of cytokine-induced beta cell apoptosis, primary screen, luminescence. actives 0.8% (n = 300,000). AID 435005, 2010. INS-1E cytokine-induced death, ATP luminescence, 48 h; percent of positive-control rescue, neutral wells zero. protection from apoptosis, % (no concentration beside the values);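 active means Every replicate reaches about 75%, or at least half do and their mean reaches it too, limit read from the data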;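 further: 0% = cytokine-treated negative control wells and 100% = positive control rescue; higher means more ATP so stronger rescue from cytokine killing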
CSC inhib – cancer stem cell viability inhibitors, primary screen, luminescence | cancer stem cell-like cells viability | actives 1.1% (n = 300,000) | inhibition, % at 7.5 µM; in the data active means inhibition above about 75%; tested in HMLE shEcad cells
Cmpd fluor yeast – counter-screen for efflux pump inhibitors: compound fluorescence | shares compounds with Efflux pump mplx | S. cerevisiae AD/pABC3, flow cytometry | fluorescence ratio to DMSO, % at 10 µM | actives 4% (n = 1,700) | AID 588517;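 active means fluorescence ratio to DMSO above its plate's cutoff, the plate mean ratio plus 5 SD, cut at about 210% in these data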;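 further: unstained yeast with no Nile Red so the signal is compound autofluorescence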
Mdr1 pump inh – inhibitors of Candida albicans Mdr1 efflux, confirmation, flow cytometry, singleplex, Cherry Pick1 set | shares compounds with Efflux pump mplx | S. cerevisiae AD/CaMDR1, Nile Red efflux | inhibition, % at 10 µM | actives 1% (n = 1,700) | AID 588518, 2011; in the data active means inhibition above about 26%;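 further: 0% = DMSO vehicle and 100% = reference inhibitor; higher means more Nile Red retained so more efflux inhibition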
CaCdr2 efflux inh – inhibitors of Candida albicans Cdr2 efflux pump, confirmation, S. cerevisiae AD/CaCDR2, flow cytometry, cherry pick 1, singleplex; shares compounds with Efflux pump mplx; Nile Red retention; Nile Red retention ratio vs DMSO, % at 10 µM; actives 4% (n = 1,700); AID 588520, 2011; in the data active means Nile Red retention ratio vs DMSO above about 190%;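 further: higher ratio means more blocking of Cdr2 efflux of the dye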
Cdr1 pump inh – inhibitors of Candida albicans Cdr1 efflux pump, confirmation, S. cerevisiae AD/CaCDR1, flow cytometry, cherry pick 1, singleplex | inhibition, % at 10 µM | shares compounds with Efflux pump mplx | Nile Red efflux | AID 588522, 2011 | actives 1% (n = 1,700);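 active means inhibition above the screen-wide mean plus twice its standard deviation, cut at about 32% in these data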
* hit, by the source's call; · = no result given.

SMILES	WT yeast gro inh	Efflux pump mplx	Mot1-301 SUMO	T cruzi inh	Beta apoptosis	CSC inhib	Cmpd fluor yeast	Mdr1 pump inh	CaCdr2 efflux inh	Cdr1 pump inh
Cc1ccc(/C=C2\CCC3=C2OC(N)=C(C#N)C3c2ccc(C)cc2)cc1 (stereo not given)	-13	3.6*	16	9	4	9	118	0	125	0
O=C1CC(c2ccsc2)Sc2ccccc2N1 (stereo not given)	·	0	-4	-13	0	-20	89	0	100	0
C[C@H](CO)N1C[C@H](C)[C@@H](CN(C)Cc2ccc(-c3ccccc3)cc2)Oc2c(NC(=O)Nc3ccc(C(F)(F)F)cc3)cccc2C1=O	·	0	-1	·	-6	·	92	0	112	0
c1ccc(CN(Cc2ccco2)C(c2ccncc2)c2nnnn2C2CCCC2)cc1 (stereo not given)	-7	0.6*	3	-4	-2	-15	108	0	101	0
COc1cc2[nH]c(=S)n(NC(=O)CC(C)C)c(=O)c2cc1OC	11	0	-9	-6	-3	0	·	·	·	·
COc1ccc(CC(=O)O/N=C(\N)c2ccc(C)cc2)cc1	·	0	-14	-14	·	-7	114	0	117	0
O=C(O)CC1c2ccccc2CCN1S(=O)(=O)c1cccs1 (stereo not given)	·	2.2*	0	-18	-9	-3	100	0	105	0
CC(=O)c1cc2ccc(O)cc2oc1=O	·	0	8	3	-1	14	·	·	·	·
COc1ccccc1NC(=O)CNC(=O)c1ccc(Br)o1	·	0	7	-10	-2	12	·	·	·	·
CN1/C(=C\C=C2/SC(=S)NC2=O)C(C)(C)c2ccccc21	48	0.8*	14	75*	99*	43	170	2	188	1
CCOC(=O)c1c(NC(=S)Nc2ccccc2)sc2c1CC(C)(C)SC2	9	0.5*	60	-6	5	-9	202	6	245*	4
O=C1C(Nc2ccccc2)=C(NS(=O)(=O)c2ccccc2)C(=O)c2ccccc21	17	0	-10	-4	2	19	·	·	·	·
O=C(NCCO)/C(=C\c1ccc(Br)cc1)NC(=O)c1cccs1	12	7.5*	7	1	3	-17	103	0	96	0
Cc1nc(Cl)sc1C(=O)Nc1cccc2ccccc12	-12	0	-4	1	-1	11	·	·	·	·
CCOc1ccc(C(=O)n2cnnc2N)cc1	·	0	-20	-4	-2	-3	·	·	·	·
NC1=NC[C@H](Cc2ccc(O)cc2)N1CCc1cccc(F)c1	·	0	-4	-19	-7	-12	90	0	85	0
CCC(C)C(NC(C)=O)C(=O)NC(=O)NC(c1ccccc1)c1ccccc1 (stereo not given)	0	0	-5	16	3	-2	·	·	·	·
CC(=O)N(C)c1ccc(NC(=S)NC(=O)/C=C/c2ccco2)cc1	·	0.6*	3	-22	-3	-6	106	0	98	0
Cc1onc(-c2c(F)cccc2Cl)c1C(=O)NC1CCCCCC1	·	0	-3	3	-6	-7	·	·	·	·
CCOc1cc(CNCCCN2CCOCC2)cc(Cl)c1OCC(=O)NC(C)(C)C	·	0	3	51	0	-5	·	·	·	·
CC1(C)Cc2c(sc(NC(=O)COc3ccc(Cl)cc3Cl)c2C(N)=O)C(C)(C)N1	·	0.6*	-25	18	14	7	102	0	110	0
CCN(C(=O)CN1C(=O)S/C(=C\C=C\c2ccccc2)C1=O)C1CCS(=O)(=O)C1 (stereo not given)	·	0	107	28	17	-10	·	·	·	·
O=C(Cc1ccc(F)cc1)OCC(=O)N1CCN(S(=O)(=O)c2ccc(Cl)cc2)CC1	·	0.5*	-10	-4	1	·	105	0	95	0
CC(C)c1onc(C(=O)Nc2ccc3c(c2)OCO3)c1[N+](=O)[O-]	·	0	-3	35	8	5	·	·	·	·
Cc1ccc(NCc2nnc(SC(C)C(=O)N/N=C/c3ccc(C)o3)n2-c2ccccc2)cc1 (stereo not given)	-10	0	·	17	-2	-10	·	·	·	·
SMILES	WT yeast gro inh	Efflux pump mplx	Mot1-301 SUMO	T cruzi inh	Beta apoptosis	CSC inhib	Cmpd fluor yeast	Mdr1 pump inh	CaCdr2 efflux inh	Cdr1 pump inh
CN(Cc1c(C(=O)N/N=C/c2cccs2)nnn1-c1nonc1N)c1ccccc1	·	0	10	-1	-5	-2	·	·	·	·
O=C(COc1ccc(-c2ccccc2)cc1)N/N=C/c1ccccc1Br	12	0	·	4	-7	31	·	·	·	·
O=C1OCCN1C(=O)[C@H]1[C@H](c2ccc(Cl)cc2)C(c2cccc(Cl)c2)=NN1c1ccccc1	32	·	-4	4	2	35	·	·	·	·
Oc1ccc(N=Nc2c(O)ccc3ccccc23)cc1	98*	0.8*	93	4	21	78*	145	0	204*	0
C=CCOc1c(Cl)cc(C(=S)N2CCCC2)cc1OCC	·	0	-5	6	·	68	·	·	·	·
COc1ccc(-c2csc(NC(=O)CSC(C)C(=O)Nc3cc(C)on3)n2)cc1OC (stereo not given)	·	0	17	·	2	·	·	·	·	·
O=C1CCCC(=O)C1=C1SCCCS1	2	6.5*	-15	-29	2	-17	91	0	96	0
O=S1(=O)N[C@H](c2ccccc2)C[C@H](c2ccc(C(F)(F)F)cc2)O1	·	0	-10	8	2	0	·	·	·	·
COc1cc(OC)cc(C(=O)N[C@@H](CCSC)c2nc3ccccc3[nH]2)c1	-12	0	58	14	6	10	·	·	·	·
COc1ccc(S(=O)(=O)Nc2ccc3c(c2)N(C(C)=O)CCC3)cc1OC	·	1.0*	86	-12	5	11	106	0	100	0
